Experimental findings from the array DNA melting data of Ke et al. (doi:10.1101/2024.01.08.574731) are described below.

Series [1] in a line: folding enthalpy; higher = less favourable; fluorescence melt of hairpins on a sequencing array, two-state fit. Particulars: sodium 0.088 M. The gist of the method:
(§1)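 Melting temperature and folding enthalpy were derived from bootstrapped two-state fits. The fitted temperatures were raised by 9.35 °C to agree with UV melts, and four replicates were combined by inverse variance. The underlying data were Cy3 fluorescence images of library hairpins, with annealed Cy3 and quencher oligos, on a sequenced MiSeq flow cell in 50 mM Na-HEPES pH 8.0, 25 mM NaCl, taken in 2.5 °C steps up to 60 °C, normalised to pre-quench Cy3 and to control constructs.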

Series [2] in a line: melting temperature; fluorescence melt of hairpins on a sequencing array, two-state fit, raised by 9.35 °C to match UV melts. The settings on record: sodium 0.088 M. The gist of the method: as §1

Regarding GTCATGACGAAAGTCGAC (((..(((....)))))), the folding enthalpy in series [1] was -62.5 kJ/mol. For the same sequence, the Tm in series [2] turned out to be 38.6 °C.
For GTCATGCGAAAGCAGAC (((.(((....)))))), in that order: -93.8 kJ/mol and 49.8 °C.
Taken in the same sequence, the figures for GTCATTCGAAAGAAAGAC (((.(((....))).))) were -128 kJ/mol and 38.4 °C.
Taken in the same sequence, the figures for GTCCAACGAAAGTTCGAC (((.(((....))).))) were -113 kJ/mol and 35.9 °C.
As for GTCCAAGCGAAAGCTGAC (((..(((....)))))), the folding enthalpy in series [1] is -60.2 kJ/mol. In addition, the Tm in series [2] is 41.4 °C.
For GTCCACACGAAAGTGGAC (((..(((....)))))), in that order: -125 kJ/mol and 56.3 °C.
Taken in the same sequence, the figures for GTCCACCCGAAAGGGGAC (((..(((....)))))) were -77.4 kJ/mol and 47 °C.
For GTCCACCGAAAGGTTGAC (((.(((....))).))), in that order: -124 kJ/mol and 49.3 °C.
As for GTCCACGAAAGTGAGAC ((((((....))).))), the folding enthalpy in series [1] was -99.6 kJ/mol. Also, in series [2], the Tm was found to be 52.2 °C.
For GTCCACGAAAGTGATGAC ((((((....)))..))), in that order: -61.8 kJ/mol and 39.4 °C.
For GTCCACGAAAGTGGAGAC ((((((....)))..))), in that order: -40.3 kJ/mol and 48.7 °C.
Taken in the same sequence, the figures for GTCCACGAAAGTGGCGAC ((((((....)))..))) were -55.9 kJ/mol and 58.8 °C.
In the case of GTCCACGAAAGTGTCGAC ((((((....)))..))), the folding enthalpy in series [1] is -58.5 kJ/mol. In addition, the Tm in series [2] stood at 33.8 °C.
For GTCCACGGAAACATGGAC (((((.(....).))))), in that order: -107 kJ/mol and 43.2 °C.
GTCCAGCGAAAGCTGAC (((.(((....)))))): the folding enthalpy in series [1] is -47.6 kJ/mol. The Tm in series [2] worked out at 46.4 °C.
Regarding GTCCAGGAAACTGGAC ((((((....)))))), in series [1], the folding enthalpy is -142 kJ/mol. The Tm in series [2] is 62.4 °C.
Taken in the same sequence, the figures for GTCCATCCGAAAGGAGAC (((..(((....)))))) were -61.9 kJ/mol and 24.8 °C.
Taken in the same sequence, the figures for GTCCATGGAAACATGAAC ((.((((....)))).)) were -77.4 kJ/mol and 36.4 °C.
Taken in the same sequence, the figures for GTCCCACGAAAGTGCGAC (((.(((....))).))) were -104 kJ/mol and 46.5 °C.
Turning to GTCCCACGAAAGTGTGAC (((.(((....))).))), in series [1], the folding enthalpy was -138 kJ/mol. Further, in series [2], the Tm stood at 50.4 °C.
For GTCCCAGGAAACTAGGAC ((((.((....)).)))), in that order: -89.9 kJ/mol and 35.9 °C.
For GTCCCCGAAAGGGCCGAC ((((((....)))..))), in that order: -50.6 kJ/mol and 33 °C.
For GTCCCCGAAAGGGCGAC ((((((....))).))), in that order: -87.1 kJ/mol and 52.7 °C.
Consider GTCCCCGAAAGGGCTGAC ((((((....)))..))), for which the folding enthalpy in series [1] was -48.7 kJ/mol. Further, the Tm in series [2] was determined as 34.8 °C.
Take GTCCCCGAAAGGGGTGAC ((((((....)))..))): the folding enthalpy in series [1] was -33.9 kJ/mol. The Tm in series [2] turned out to be 45 °C.
Taken in the same sequence, the figures for GTCCCGCGAAAGCGCGAC (((.(((....))).))) were -89.4 kJ/mol and 49.5 °C.
For GTCCCGGGAAACCGAGAC (((.(((....))).))), in that order: -108 kJ/mol and 46.3 °C.
For GTCCCTCCGAAAGGAGAC (((..(((....)))))), in that order: -38.1 kJ/mol and 26.4 °C.
Take GTCCCTCGAAAGAGGAC (((.(((....)))))): the folding enthalpy in series [1] is -58.5 kJ/mol. Moreover, the Tm in series [2] is 51.3 °C.
Taken in the same sequence, the figures for GTCCCTGGAAACAGAGAC (((.(((....))).))) were -119 kJ/mol and 36.3 °C.
Taken in the same sequence, the figures for GTCCGAGCGAAAGCTGAC (((..(((....)))))) were -60.8 kJ/mol and 37.2 °C.
For GTCCGCGAAAGCGACGAC ((((((....)))..))), in that order: -58.5 kJ/mol and 57.6 °C.
On to GTCCGCGAAAGCGAGGAC ((((((....)))..))), for which the folding enthalpy in series [1] was -87.9 kJ/mol. Further, the Tm in series [2] turned out to be 54.9 °C.
For GTCCGGGGAAACCCGAAC ((.((((....)))).)), in that order: -77.5 kJ/mol and 44.2 °C.
Taken in the same sequence, the figures for GTCCGGGGAAACCTGGAC ((((.((....)).)))) were -153 kJ/mol and 55.5 °C.
GTCCGTGGAAACACAGAC (((.(((....))).))): in series [1], the folding enthalpy is -118 kJ/mol. For the same sequence, in series [2], the Tm was 40.5 °C.
For GTCCGTGGAAACACGGGC (.(((((....))))).), in that order: -101 kJ/mol and 63.8 °C.
For GTCCTACGAAAGTATGAC (((.(((....))).))), in that order: -135 kJ/mol and 41.9 °C.
For the sequence GTCCTAGAAATAGGAC ((((((....)))))), in series [1], the folding enthalpy is -153 kJ/mol. Besides, the Tm in series [2] turned out to be 50.6 °C.
Taken in the same sequence, the figures for GTCCTAGGAAACTAGGGC (.(((((....))))).) were -137 kJ/mol and 49.4 °C.
For GTCCTCCCGAAAGGGGAC (((..(((....)))))), in that order: -59.7 kJ/mol and 44.8 °C.
For GTCCTCCGAAAGGAAGAC (((.(((....))).))), in that order: -115 kJ/mol and 43.9 °C.
For GTCCTCGAAAGAGAGAC ((((((....))).))), the folding enthalpy in series [1] is -84.5 kJ/mol. In addition, in series [2], the Tm was 46.6 °C.
For GTCCTCGAAAGAGCAGAC ((((((....)))..))), in that order: -83 kJ/mol and 30.1 °C.
As to GTCCTCGAAAGAGCCGAC ((((((....)))..))), the folding enthalpy in series [1] was -51.9 kJ/mol. Also, the Tm in series [2] was 26.7 °C.
For GTCCTCGAAAGAGGGAC ((((((....))).))), in that order: -65.5 kJ/mol and 53.9 °C.
As for GTCCTCGCGAAAGCGGAC (((..(((....)))))), the folding enthalpy in series [1] was -53 kJ/mol. Also, the Tm in series [2] is 43.7 °C.
Taken in the same sequence, the figures for GTCCTGCGAAAGCAGAC (((.(((....)))))) were -50.6 kJ/mol and 47.4 °C.
Taken in the same sequence, the figures for GTCCTGGCGAAAGCCGAC (((..(((....)))))) were -39.5 kJ/mol and 32.9 °C.
For GTCCTGGGAAACTAGGGC (.(((.(....).))).), in that order: -120 kJ/mol and 40 °C.
With GTCCTTCGAAAGAAAGAC (((.(((....))).))), the folding enthalpy in series [1] was -80 kJ/mol. For the same sequence, the Tm in series [2] was found to be 34.4 °C.
For GTCCTTCGAAAGAATGAC (((.(((....))).))), in that order: -127 kJ/mol and 39.2 °C.
For GTCCTTGGAAACAAGAAC ((.((((....)))).)), in that order: -59.2 kJ/mol and 30.5 °C.
As to GTCGAAGGAAACCTCGAC (((((.(....).))))), the folding enthalpy in series [1] was -133 kJ/mol. In addition, the Tm in series [2] was determined as 48 °C.
As for GTCGAATCGAAAGATGAC (((..(((....)))))), the folding enthalpy in series [1] is -83.1 kJ/mol. For the same sequence, the Tm in series [2] worked out at 32.6 °C.
For GTCGACCCGAAAGGGGAC (((..(((....)))))), in that order: -56.2 kJ/mol and 40 °C.
Taken in the same sequence, the figures for GTCGACCGAAAGGTAGAC (((.(((....))).))) were -152 kJ/mol and 59.8 °C.
For GTCGACCGAAAGGTGAC (((.(((....)))))), in that order: -93.8 kJ/mol and 51.8 °C.
For the sequence GTCGACGAAAGTCACGAC ((((((....)))..))), in series [1], the folding enthalpy is -77.7 kJ/mol. The Tm in series [2] is 45.4 °C.
For the sequence GTCGACGAAAGTCCAGAC ((((((....)))..))), the folding enthalpy in series [1] was -67.4 kJ/mol. In series [2], the Tm came to 38.9 °C.
For GTCGACGAAAGTCCGAC ((((((....))).))), in that order: -89 kJ/mol and 51.7 °C.
Taken in the same sequence, the figures for GTCGACGAAAGTCTAGAC ((((((....)))..))) were -100 kJ/mol and 42.3 °C.
Take GTCGACGGAAACGCCGAC ((((.((....)).)))): in series [1], the folding enthalpy was -187 kJ/mol. For the same sequence, the Tm in series [2] is 55.3 °C.
As for GTCGAGACGAAAGTCGAC (((..(((....)))))), the folding enthalpy in series [1] was -87.3 kJ/mol. For the same sequence, the Tm in series [2] is 51.4 °C.
Taken in the same sequence, the figures for GTCGAGCCGAAAGGCGAC (((..(((....)))))) were -36.8 kJ/mol and 50.3 °C.
Taken in the same sequence, the figures for GTCGAGCGAAAGCTAGAC (((.(((....))).))) were -140 kJ/mol and 60.5 °C.
Taken in the same sequence, the figures for GTCGAGGGAAACCTCAAC ((.((((....)))).)) were -75.7 kJ/mol and 36.5 °C.
For the sequence GTCGATACGAAAGTAGAC (((..(((....)))))), in series [1], the folding enthalpy was -84.9 kJ/mol. The Tm in series [2] was found to be 35.8 °C.
Taken in the same sequence, the figures for GTCGATGGAAACACCGAC ((((.((....)).)))) were -159 kJ/mol and 47.2 °C.
For GTCGCACGAAAGTGGAC (((.(((....)))))), in that order: -78.7 kJ/mol and 49.9 °C.
For GTCGCAGGAAACCACGAC ((((..(....)..)))), in that order: -117 kJ/mol and 35.4 °C.
As for GTCGCAGGAAACCGCAAC ((.((.(....).)).)), the folding enthalpy in series [1] was -53.5 kJ/mol. In addition, the Tm in series [2] came out at 25.8 °C.
For GTCGCATCGAAAGATGAC (((..(((....)))))), in that order: -56 kJ/mol and 28.9 °C.
